Measurements reported in ChEMBL document CHEMBL4613252 (J Nat Prod, 2020).
The source made the active and inactive calls. No cut-off for these calls is given here.

Assays:
MDA-MB-231 = assay: Cytotoxicity against human MDA-MB-231 cells after 72 hrs by CellTiter 96 Aqueous One Solution reagent based assay; assay type: functional, cell-based; conditions: MDA-MB-231, 72 h
HT-29 = assay: Cytotoxicity against human HT-29 cells after 72 hrs by CellTiter 96 Aqueous One Solution reagent based assay; assay type: functional, cell-based; conditions: HT-29, 72 h
NCI-H1299 = assay: Inhibition of glucose transporter in human NCI-H1299 cells assessed as reduction in [3H]2-deoxy-D-glucose uptake at 30 uM preincubated for 15 mins followed by [3H]2-deoxy-D-glucose addition and measured after 40 mins by liquid scintillation counting method; assay type: cell-based
Summary of the method: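 H1299 NSCLC cells (maintained in DMEM, 25 mM glucose, 10% FBS) serum-starved 1.5 h in FBS-free DMEM, then 30 min in glucose-free KRP buffer. Compound at 30 μM final, 15 min; uptake started with 37 MBq/L 2-deoxy-D-[3H]glucose plus 1 mM glucose (final), 40 min. Stopped with PBS, lysate radioactivity counted. Vehicle negative control, WZB117 positive control; n = 3, Student's t-test versus vehicle.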

[1] = Inhibition of porcine cortex Na+/K+-ATPase using ATP as substrate after 15 mins by ADP-Glo Reagent based method; parameters: species or system Sus scrofa
Summary of the method: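 Enzyme from porcine cerebral cortex in assay buffer, preincubated with compound in DMSO or DMSO alone; ATP added, 15 min reaction. ADP formed was quantified luminescently: 40 min with ADP-Glo reagent, then 60 min with detection reagent (luciferin/luciferase). Concentration-response over a range of concentrations; IC50 derived; triplicate, three independent experiments.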

MDA-MB-435 = assay: Cytotoxicity against human MDA-MB-435 cells after 72 hrs by CellTiter 96 Aqueous One Solution reagent based assay; assay type: functional, cell-based; conditions: MDA-MB-435, 72 h
OVCAR-3 = assay: Cytotoxicity against human OVCAR3 cells after 72 hrs by CellTiter 96 Aqueous One Solution reagent based assay; assay type: functional, cell-based; conditions: OVCAR-3, 72 h

Structure (SMILES)	IC50 (MDA-MB-231) [µM]	IC50 (HT-29) [µM]	Activity (NCI-H1299)	IC50 [1] [µM]	IC50 (MDA-MB-435) [µM]	IC50 (OVCAR-3) [µM]
C[C@H]1O[C@@H](O[C@H]2[C@@H](O)C[C@H](O[C@H]3[C@@H](O)C[C@H](O[C@H]4CC[C@@]5(C)[C@H](CC[C@@H]6[C@@H]5C[C@@H](O)[C@]5(C)[C@@H](C7=CC(=O)OC7)CC[C@]65O)C4)O[C@@H]3C)O[C@@H]2C)C[C@H](O)[C@@H]1O [DIGOXIN]	0.31	0.28	inactive	0.23	0.17	
C[C@]12CC[C@H](O)C[C@H]1CC[C@@H]1[C@@H]2C[C@@H](O)[C@]2(C)[C@@H](C3=CC(=O)OC3)CC[C@]12O [DIGOXIGENIN]	3.2	3.6			0.9	2.4
C[C@H]1O[C@@H](O[C@H]2[C@@H](O)C[C@H](O[C@H]3[C@@H](O)C[C@H](O[C@H]4CC[C@@]5(C)[C@H](CC[C@@H]6[C@@H]5C[C@@H](O)[C@]5(C)[C@H]([C@@H]7CC(=O)O[C@@H]7O)CC[C@]65O)C4)O[C@@H]3C)O[C@@H]2C)C[C@H](O)[C@@H]1O	> 10	> 10		160	> 10	> 10
CC(=O)O[C@H]1[C@@H](OC(C)=O)C[C@H](O[C@H]2[C@@H](O)C[C@H](O[C@H]3[C@@H](O)C[C@H](O[C@H]4CC[C@@]5(C)[C@H](CC[C@@H]6[C@@H]5C[C@@H](OC(C)=O)[C@]5(C)[C@@H](C7=CC(=O)OC7)CC[C@]65O)C4)O[C@@H]3C)O[C@@H]2C)O[C@@H]1C	> 10	> 10			> 10	6.2
CC(=O)O[C@H]1[C@@H](OC(C)=O)C[C@H](O[C@H]2[C@@H](OC(C)=O)C[C@H](O[C@H]3[C@@H](OC(C)=O)C[C@H](O[C@H]4CC[C@@]5(C)[C@H](CC[C@@H]6[C@@H]5C[C@@H](OC(C)=O)[C@]5(C)[C@@H](C7=CC(=O)OC7)CC[C@]65O)C4)O[C@@H]3C)O[C@@H]2C)O[C@@H]1C	> 10	> 10			> 10	8.2
C[C@]12[C@H](O)CC3=C(CC[C@@H]4C[C@@H](O)CC[C@]34C)[C@H]1CC[C@@H]2C1=CC(=O)OC1	> 10	> 10			> 10	> 10
